Laboratory results taken from ChEMBL document CHEMBL4425108, “A Selective and Slowly Reversible Inhibitor of l-Type Amino Acid Transporter 1 (LAT1) Potentiates Antiproliferative Drug Efficacy in Cancer Cells” (J Med Chem, 2016).

Experiments:
[1] = test system: MCF7; test: Antiproliferative activity against human MCF7 cells assessed as reduction in cell viability at 100 measured after 24 hrs by resazurin dye-based fluorimetric analysis; assay type: functional
Method in brief: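 MCF-7 cells were seeded at 2 × 10^4 cells/well on collagen-coated plates and treated one day later. Agents were given alone or combined (25 or 100 µM with 100 µM partner drug) in growth medium for 3 days. Viability was read daily by resazurin fluorescence (ex 560/em 590 nm) and expressed relative to untreated controls.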

[2] = test system: Mus musculus; test: Binding affinity to LAT1 in mouse brain assessed as inhibition of [14C]-L-leucine uptake at 23 umol/kg, ip measured 10 mins post perfusion with [14C]-L-leucine; assay type: functional
Method in brief: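 Mice under ketamine/xylazine anaesthesia had the right common carotid artery cannulated. Brains were perfused at 37 °C, 2.5 mL/min, for 30 s with 0.157 µM [14C]-L-leucine, then 2 s with analyte-free buffer at 4 °C. Perfusion took place 10 or 180 min after 23 µmol/kg i.p. dosing.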

Molecule `CNC(=O)COc1ccc(-c2c(C#N)c(NC(=O)c3cccc(C[C@H](N)C(=O)O)c3)n3c(nc4ccccc43)c2C#N)cc1` has an Activity [1] of 22.9% and an inhibition in vivo at 23 µmol/kg [2] of 27%.
